Here are results for one compound from ChEMBL document CHEMBL3407343, “Functionalized tetrahydro-1H-pyrido[4,3-b]indoles: a novel chemotype with Sirtuin 2 inhibitory activity” (Eur J Med Chem, 2015).

The source made the active and inactive calls. No cut-off for these calls is given here.

The species entered for data set [1] is Homo sapiens. The data set is described as follows: Inhibition of protease (unknown origin) using deacetylated peptide as substrate assessed as luminescence at 25 uM after 30 mins relative to control. Also noted: scale not given: the % may be the effect or the level left.
A short description of data set [2]: Inhibition of luciferase (unknown origin) using deacetylated peptide as substrate assessed as luminescence at 100 uM after 30 mins relative to control. Also noted: scale not given: the % may be the effect or the level left.
The target in data set [3] is T1, NAD-dependent protein deacetylase sirtuin-2 (Homo sapiens) (UniProt Q8IXJ6).
T1 sequence (whole entry): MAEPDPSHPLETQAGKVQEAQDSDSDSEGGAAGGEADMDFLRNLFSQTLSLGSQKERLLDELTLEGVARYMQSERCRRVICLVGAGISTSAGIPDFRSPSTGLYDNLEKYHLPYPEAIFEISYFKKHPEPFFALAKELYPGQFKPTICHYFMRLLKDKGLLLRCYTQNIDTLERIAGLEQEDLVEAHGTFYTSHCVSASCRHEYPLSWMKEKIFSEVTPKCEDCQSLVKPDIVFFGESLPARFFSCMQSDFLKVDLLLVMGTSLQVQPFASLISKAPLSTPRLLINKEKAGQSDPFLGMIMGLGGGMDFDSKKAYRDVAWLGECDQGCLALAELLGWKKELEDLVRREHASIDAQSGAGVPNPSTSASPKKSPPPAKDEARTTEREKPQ
Kind of data set: (§1) Non-competitive inhibition of human recombinant SIRT2 using Z-QPK(Me)2K(Ac) as substrate assessed as decrease in maximal enzyme activity preincubated for 60 mins followed by substrate addition measured after 30 mins by double-reciprocal plot analysis in presence of 5 mM NAD+. Summed up: (§2)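 Recombinant human SIRT2 at 0.2 unit/well, preincubated 60 min at 25 °C (400 rpm) with inhibitor at four levels including zero, 2.5% DMSO. Detection reagent (acetylated Z-QPK(Me)2K(Ac)-aminoluciferin, NAD and developer) was premixed 60 min at 37 °C, added, and incubated 30 min at 25 °C before luminescence was read. For line 17, substrate was varied (4.12–333.3 µM) at fixed NAD. For line 16, NAD was varied (four levels) at 38.5 µM substrate. Double-reciprocal plots were made, and their slopes replotted against inhibitor concentration for apparent Ki.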

The target of data set [4] is T2, NAD-dependent protein deacetylase sirtuin-2 (Homo sapiens, UniProt Q8IXJ6).
T2 sequence (Q8IXJ6 whole entry): T1 sequence (whole entry)
The data set is described as §1. The following applies: read-out: Ki(app). Summed up: as §2

Data set [5] can be described thus: Self-aggregation of the compound in PBS assessed as derived light scattering count rate at 1 uM at pH 7.4 (reference value: 15.5 +/- 0.4 kilocount/sec). It is filed as physicochemical. To be noted: buffer, pH 7.4, 1 µM.
Data set [6] deals with T1, NAD-dependent protein deacetylase sirtuin-2 (Homo sapiens). Kind of data set: Inhibition of SIRT2 in human HepG2 cells assessed as increase in acetylated p53 at Lys382 and alpha-tubulin level at 2 to 4 uM after 6 hrs by Western blot analysis. The format is cell-based. Summed up: (§3)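 Cells seeded at 50,000 cells/mL in high-glucose DMEM containing compound (0.5% v/v DMSO) and incubated at 37 °C, 5% CO2: HepG2 6 h, MDA-MB-231 24 h. Washed cells were lysed on ice ≥20 min in Tris/NaCl/EDTA/Triton buffer with protease and phosphatase inhibitors, then protein measured by Bradford. SDS-PAGE blots were probed overnight at 4 °C with primary antibodies and detected by HRP/ECL, with re-probing after stripping. Each blot was repeated ≥3 times.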

Data set [7] is described as follows: Self-aggregation of the compound in PBS assessed as derived light scattering count rate at 10 uM at pH 7.4 (reference value: 15.5 +/- 0.4 kilocount/sec). The format is physicochemical. To be noted: buffer, pH 7.4, 10 µM.
The subject of data set [8] is HepG2. The data set is described as follows: Growth inhibition of human HepG2 cells after 72 hrs by MTS assay. It is filed as functional, cell-based. To be noted: HepG2, 72 h. Summed up: (§4)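 Cells in DMEM with 10% heat-treated FBS and penicillin/streptomycin, subcultured at 85–90% confluence and used within 15 passages. Seeded 2500 cells/well and grown 24 h, then compound was added (0.5% v/v DMSO final) for 72 h at 37 °C, 5% CO2. MTS was added for 4 h in the dark and absorbance read at 490 nm. Viability is corrected for compound and vehicle blanks.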

Data set [9] deals with MDA-MB-231. The data set is described as follows: Growth inhibition of human MDA-MB-231 cells after 72 hrs by MTS assay. It is filed as functional, cell-based. The following applies: MDA-MB-231, 72 h. Summed up:
as §4

Data set [10] is described as follows: Cytotoxicity against human IMR90 cells assessed as cell viability after 72 hrs by MTS assay. It is filed as cell-based. The following applies: IMR-90, 72 h.
The subject of data set [11] is MDA-MB-231. Kind of data set: Induction of apoptosis in human MDA-MB-231 cells assessed as upregulation of cleaved PARP protein expression at 2 to 8 uM after 24 hrs by Western blot analysis. The format is functional, cell-based. Summed up:
as §3

Data set [12] relates to MDA-MB-231. Kind of data set: Induction of apoptosis in human MDA-MB-231 cells assessed as upregulation of cleaved caspase-3 protein expression at 2 to 8 uM after 24 hrs by Western blot analysis. The format is functional, cell-based. Summed up:
as §3

For data set [13], the species on record is Homo sapiens. The data set is described as follows: Inhibition of protease (unknown origin) using deacetylated peptide as substrate assessed as luminescence at 10 uM after 30 mins relative to control. Also noted: scale not given: the % may be the effect or the level left. Summed up:
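Counter-screen without sirtuin: compound from DMSO stock diluted in Sirt-Glo buffer, then Sirt-Glo reagent added carrying non-acetylated control peptide. DMSO was 2.5% v/v. Mixed by shaking 30 min at 25 °C, then luminescence read. Result is % of control (peptide plus reagent in vehicle) after subtracting the vehicle-only blank.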

As to `CCCCCCCCn1c2c(c3cc(-c4ccc(S(C)(=O)=O)cc4)ccc31)CNCC2`, the Activity in data set [1] came to 94.9%; in data set [2], 94.3%; in data set [5] it was 15.6 kC/sec; in data set [7], 95 kC/sec; in [13], 96.5%. For the same compound, in data set [3], the inhibition result was “Dose-dependent effect”. Moreover, the Ki in [4] stood at 2.28 µM. Besides, the inhibition result in data set [6] was “Active”. Also, the values for the IC50 in data set [8], in [9] and in [10] were 2.1 µM, 2.1 µM and 2.72 µM, respectively. Further, the outcome in data set [11] and in data set [12] was Active.
